Measured values from ChEMBL document CHEMBL1140048, “NO-donors. Part 17: Synthesis and antimicrobial activity of novel ketoconazole-NO-donor hybrid compounds” (Bioorg Med Chem, 2008).
≈ marks a conversion by molar mass, not a printed value.

Assays:
Candida = experiment: Antifungal activity against Candida sp. by microdilution assay; assay type: functional
Procedure, shortened: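 Broth microdilution per NCCLS guidelines in RPMI 1640 (L-glutamine, MOPS, no bicarbonate). An 8 mM stock in DMSO/methanol (1:10) was serially diluted twofold in medium; NONOate sodium salts were diluted in 0.1 M NaOH, with only the final step in medium, used at once. Final inoculum 6×10^3 CFU/mL, 30 °C, 24 h. MIC read nephelometrically as the lowest dilution with no visible growth.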

Aspergillus terreus [1] = experiment: Ratio of MIC for drug to ketoconazole against Aspergillus terreus; assay type: functional
Procedure, shortened: (§1)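 FIC is calculated as the MIC of the test compound divided by the MIC of ketoconazole. Both MICs come from 24 h NCCLS broth microdilution in RPMI 1640/MOPS, starting from an 8 mM stock in twofold dilutions, at 6×10^3 CFU/mL. Incubation is at 37 °C for A. fumigatus and A. terreus and at 30 °C for the other strains.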

Aspergillus fumigatus [2] = experiment: Ratio of MIC for drug to ketoconazole against Aspergillus fumigatus; assay type: functional; procedure, shortened: as §1
Aspergillus fumigatus [3] = experiment: Antifungal activity against Aspergillus fumigatus after 24 hrs by broth microdilution method; assay type: functional
Procedure, shortened: (§2)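 Broth microdilution per NCCLS in RPMI 1640 (L-glutamine, MOPS, no bicarbonate). An 8 mM stock in DMSO/methanol 1:10 is serially diluted twofold; NONOate salts go through 0.1 M NaOH, with only the last step in medium. Inoculum is 6×10^3 CFU/mL final. A. fumigatus and A. terreus are incubated 24 h at 37 °C; others at 30 °C. MIC is the lowest dilution without visible growth, read nephelometrically.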

Aspergillus niger [4] = experiment: Antifungal activity against Aspergillus niger after 24 hrs by broth microdilution method; assay type: functional; procedure, shortened: as §2
Candida albicans [5] = experiment: Antifungal activity against Candida albicans after 24 hrs by broth microdilution method; assay type: functional; procedure, shortened: as §2
Nakaseomyces glabratus [6] = experiment: Antifungal activity against Candida glabrata after 24 hrs by broth microdilution method; assay type: functional; procedure, shortened: as §2
Penicillium chrysogenum [7] = experiment: Antifungal activity against Penicillium notatum after 24 hrs by broth microdilution method; assay type: functional; procedure, shortened: as §2
Aspergillus terreus [8] = experiment: Antifungal activity against Aspergillus terreus after 24 hrs by broth microdilution method; assay type: functional; procedure, shortened: as §2
[9] = tested on: Sporobolomyces salmonicolor; experiment: Antifungal activity against Sporobolomyces salmonicolor after 24 hrs by broth microdilution method; assay type: functional; procedure, shortened: as §2
Aspergillus niger [10] = experiment: Ratio of MIC for drug to ketoconazole against Aspergillus niger; assay type: functional; procedure, shortened: as §1
Fusarium oxysporum [11] = experiment: Ratio of MIC for drug to ketoconazole against Fusarium oxysporum; assay type: functional
Candida albicans [12] = experiment: Ratio of MIC for drug to ketoconazole against Candida albicans; assay type: functional; procedure, shortened: as §1
Nakaseomyces glabratus [13] = experiment: Ratio of MIC for drug to ketoconazole against Candida glabrata; assay type: functional; procedure, shortened: as §1
[14] = tested on: Sporobolomyces salmonicolor; experiment: Ratio of MIC for drug to ketoconazole against Sporobolomyces salmonicolor; assay type: functional; procedure, shortened: as §1
Penicillium chrysogenum [15] = experiment: Ratio of MIC for drug to ketoconazole against Penicillium notatum; assay type: functional; procedure, shortened: as §1
Fusarium oxysporum [16] = experiment: Antifungal activity against Fusarium oxysporum after 24 hrs by agar diffusion method
[17] = Chemical stability of compound assessed as half life of nitric oxide release at pH 7.4; assay type: physicochemical; conditions: buffer

| SMILES | MIC (Candida) | Ratio (Aspergillus terreus [1]) | Ratio (Aspergillus fumigatus [2]) | MIC (Aspergillus fumigatus [3]) | MIC (Aspergillus niger [4]) | MIC (Candida albicans [5]) | MIC (Nakaseomyces glabratus [6]) | MIC (Penicillium chrysogenum [7]) | MIC (Aspergillus terreus [8]) | MIC [9] | Ratio (Aspergillus niger [10]) | Ratio (Fusarium oxysporum [11]) | Ratio (Candida albicans [12]) | Ratio (Nakaseomyces glabratus [13]) | Ratio [14] | Ratio (Penicillium chrysogenum [15]) | MIC (Fusarium oxysporum [16]) | t1/2 [17] |
| --- | --- | --- | --- | --- | --- | --- | --- | --- | --- | --- | --- | --- | --- | --- | --- | --- | --- | --- |
| NCCCN(CCCN)N(O)N=O | 5000 µg/mL (≈ 26.1 mM) |  |  |  |  |  |  |  |  |  |  |  |  |  |  |  |  |  |
| NCCN(CCN)/[N+]([O-])=N/O | 2000 µg/mL (≈ 12.3 mM) |  |  |  |  |  |  |  |  |  |  |  |  |  |  |  |  |  |
| Clc1ccc([C@@]2(Cn3ccnc3)OC[C@H](COc3ccc(N4CCNCC4)cc3)O2)c(Cl)c1 |  | 64 | 32 | 2000 µM (≈ 979 µg/mL) | 2000 µM (≈ 979 µg/mL) | 25 µM (≈ 12.2 µg/mL) | 50 µM (≈ 24.5 µg/mL) | 250 µM (≈ 122 µg/mL) | 2000 µM (≈ 979 µg/mL) | 25 µM (≈ 12.2 µg/mL) | 32 | 4 | 1 | 4 | 16 | 31.25 | 2000 µM (≈ 979 µg/mL) |  |
| O=C(CO/N=[N+](\[O-])N1CCCC1)N1CCN(c2ccccc2)CC1 |  |  |  | > 2000 µM | > 2000 µM | > 2000 µM | > 2000 µM | > 2000 µM | > 2000 µM | > 2000 µM |  |  |  |  |  |  | > 2000 µM |  |
| CC(C)(CO[N+](=O)[O-])C(=O)N1CCN(c2ccccc2)CC1 |  |  |  | > 2000 µM | > 2000 µM | > 2000 µM | > 2000 µM | > 2000 µM | > 2000 µM | > 2000 µM |  |  |  |  |  |  | > 2000 µM |  |
| O=C(CO[N+](=O)[O-])N1CCN(c2ccccc2)CC1 |  |  |  | > 2000 µM | > 2000 µM | > 2000 µM | > 2000 µM | > 2000 µM | > 2000 µM | > 2000 µM |  |  |  |  |  |  | > 2000 µM |  |
| O=[N+]([O-])OCCN1CCN(c2ccccc2)CC1 |  |  |  | > 2000 µM | > 2000 µM | > 2000 µM | > 2000 µM | > 2000 µM | > 2000 µM | > 2000 µM |  |  |  |  |  |  | > 2000 µM |  |
| [O-]/[N+](=N\O)N1CCN(c2ccccc2)CC1 |  |  |  | > 2000 µM | > 2000 µM | > 2000 µM | > 2000 µM | > 2000 µM | > 2000 µM | > 2000 µM |  |  |  |  |  |  | > 2000 µM |  |
| CCO/N=[N+](\[O-])N1CCN(c2ccccc2)CC1 |  |  |  | > 2000 µM | > 2000 µM | > 2000 µM | > 2000 µM | > 2000 µM | > 2000 µM | > 2000 µM |  |  |  |  |  |  | > 2000 µM |  |
| COCO/N=[N+](\[O-])N1CCN(c2ccccc2)CC1 |  |  |  | > 2000 µM | > 2000 µM | > 2000 µM | > 2000 µM | > 2000 µM | > 2000 µM | > 2000 µM |  |  |  |  |  |  | > 2000 µM |  |
| O=C(CO[N+](=O)[O-])N1CCN(c2ccc(OC[C@H]3CO[C@](Cn4ccnc4)(c4ccc(Cl)cc4Cl)O3)cc2)CC1 |  | 0.4 | 0.4 | 25 µM (≈ 14.8 µg/mL) | 12.5 µM (≈ 7.41 µg/mL) | 25 µM (≈ 14.8 µg/mL) | 1.56 µM (≈ 0.924 µg/mL) | 2.5 µM (≈ 1.48 µg/mL) | 12.5 µM (≈ 7.41 µg/mL) | 0.16 µM (≈ 0.0948 µg/mL) | 0.2 | 0.2 | 1 | 0.12 | 0.1 | 0.31 | 100 µM (≈ 59.2 µg/mL) |  |
| O=[N+]([O-])OCCN1CCN(c2ccc(OC[C@H]3CO[C@](Cn4ccnc4)(c4ccc(Cl)cc4Cl)O3)cc2)CC1 |  | 32 | 16 | 1000 µM (≈ 578 µg/mL) | 250 µM (≈ 145 µg/mL) | 12.5 µM (≈ 7.23 µg/mL) | 6.25 µM (≈ 3.62 µg/mL) | 62.5 µM (≈ 36.2 µg/mL) | 1000 µM (≈ 578 µg/mL) | 15.6 µM (≈ 9.02 µg/mL) | 4 | 2 | 0.5 | 0.5 | 10 | 7.81 | 1000 µM (≈ 578 µg/mL) |  |
| [Na+].[O-]/N=[N+](\[O-])N1CCN(c2ccc(OC[C@H]3CO[C@](Cn4ccnc4)(c4ccc(Cl)cc4Cl)O3)cc2)CC1 |  | 3.2 | 3.2 | 200 µM | 100 µM | 100 µM | 12.5 µM | 20 µM | 100 µM | 1.25 µM | 1.6 | 0.4 | 4 | 1 | 0.8 | 2.5 | 200 µM | 4.5 min |
| CCO/N=[N+](\[O-])N1CCN(c2ccc(OC[C@H]3CO[C@](Cn4ccnc4)(c4ccc(Cl)cc4Cl)O3)cc2)CC1 |  | 0.1 | 0.2 | 12.5 µM (≈ 7.22 µg/mL) | 1.56 µM (≈ 0.901 µg/mL) | 50 µM (≈ 28.9 µg/mL) | 3.13 µM (≈ 1.81 µg/mL) | 1.25 µM (≈ 0.722 µg/mL) | 3.13 µM (≈ 1.81 µg/mL) | 0.16 µM (≈ 0.0924 µg/mL) | 0.025 | 0.1 | 2 | 0.25 | 0.1 | 0.16 | 50 µM (≈ 28.9 µg/mL) |  |
| COCO/N=[N+](\[O-])N1CCN(c2ccc(OC[C@H]3CO[C@](Cn4ccnc4)(c4ccc(Cl)cc4Cl)O3)cc2)CC1 |  | 0.26 | 0.13 | 8 µM (≈ 4.75 µg/mL) | 4 µM (≈ 2.37 µg/mL) | 25 µM (≈ 14.8 µg/mL) | 3.13 µM (≈ 1.86 µg/mL) | 1.56 µM (≈ 0.926 µg/mL) | 8 µM (≈ 4.75 µg/mL) | 2 µM (≈ 1.19 µg/mL) | 0.06 | 0.5 | 1 | 0.25 | 1.3 | 0.2 | 250 µM (≈ 148 µg/mL) |  |
| O=C(CO/N=[N+](\[O-])N1CCCC1)N1CCN(c2ccc(OC[C@H]3CO[C@](Cn4ccnc4)(c4ccc(Cl)cc4Cl)O3)cc2)CC1 |  | 2 | 2 | 125 µM (≈ 82.6 µg/mL) | 62.5 µM (≈ 41.3 µg/mL) | 25 µM (≈ 16.5 µg/mL) | 12.5 µM (≈ 8.26 µg/mL) | 8 µM (≈ 5.28 µg/mL) | 62.5 µM (≈ 41.3 µg/mL) | 2 µM (≈ 1.32 µg/mL) | 1 | 2 | 1 | 1 | 1.3 | 1 | 1000 µM (≈ 661 µg/mL) |  |
| CC(C)(CO[N+](=O)[O-])C(=O)N1CCN(c2ccc(OC[C@H]3CO[C@](Cn4ccnc4)(c4ccc(Cl)cc4Cl)O3)cc2)CC1 |  | 0.05 | 0.05 | 3.13 µM (≈ 1.99 µg/mL) | 1.56 µM (≈ 0.99 µg/mL) | 6.25 µM (≈ 3.97 µg/mL) | 3.13 µM (≈ 1.99 µg/mL) | 8 µM (≈ 5.08 µg/mL) | 1.56 µM (≈ 0.99 µg/mL) | 0.6 µM (≈ 0.381 µg/mL) | 0.025 | 0.05 | 0.25 | 0.25 | 0.38 | 1 | 25 µM (≈ 15.9 µg/mL) |  |
| CC(=O)N1CCN(c2ccc(OCC3COC(Cn4ccnc4)(c4ccc(Cl)cc4Cl)O3)cc2)CC1 (stereo not drawn) [KETOCONAZOLE] |  |  |  | 62.5 µM (≈ 33.2 µg/mL) | 62.5 µM (≈ 33.2 µg/mL) | 25 µM (≈ 13.3 µg/mL) | 12.5 µM (≈ 6.64 µg/mL) | 8 µM (≈ 4.25 µg/mL) | 31.2 µM (≈ 16.6 µg/mL) | 1.56 µM (≈ 0.829 µg/mL) |  |  |  |  |  |  | 500 µM (≈ 266 µg/mL) |  |
| c1ccc(N2CCNCC2)cc1 [PHENYLPIPERAZINE] |  |  |  | > 2000 µM | > 2000 µM | > 2000 µM | > 2000 µM | > 2000 µM | > 2000 µM | > 2000 µM |  |  |  |  |  |  | > 2000 µM |  |
